Blank lines part the entries; values can stand above or below the compound they belong to.
Columns and labels:
[1] = tested on: Human immunodeficiency virus; test: The inhibition of compound was determined by reverse transcriptase assay using RNA as template; assay type: functional
Outline: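 HIV reverse transcriptase assay with poly(rA):oligo(dT) as RNA template/primer. Various triphosphate concentrations were tested, and Ki was derived from Dixon plots.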

[2] = tested on: Human immunodeficiency virus; test: The inhibition of compound was determined by reverse transcriptase assay using DNA as template; assay type: functional
Outline: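 HIV reverse transcriptase assay (DNA-dependent DNA polymerase activity) with poly(dA):oligo(dT) as DNA template/primer. Various triphosphate concentrations were tested, and Ki was derived from Dixon plots.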

[3] = The 50% inhibitory concentration expresses cellular toxicity measured against normal human granulocyte-monocyte cells
CCRF-CEM [4] = test: Cellular toxicity was measured in CEM cells after 8 days by using a [3H]- thymidine uptake assay; assay type: cell-based; conditions: human, 192 h, read-out: TCID50
Outline: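 Uninfected CEM cells treated with various compound concentrations for 8 days; cytotoxicity read by [3H]thymidine uptake and expressed as 50% tissue culture inhibitory dose (TCID50).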

CCRF-CEM [5] = test: In vitro antiviral test was performed on HIV(LAV strain) infected CEM cells; assay type: functional; conditions: Homo sapiens, read-out: ID50 (the source's name)
Outline: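 CEM-F cells infected with about 30 TCID50 of HIV (LAV strain), held 45 min at 37 °C, then given compound at various concentrations in culture medium and incubated 8 days. Virus expression read as p24 gag antigen in culture supernatant by sandwich/enzyme-capture ELISA. ID50 (μM) taken as the dose inhibiting 50% of virus expression.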

[6] = The 50% inhibitory concentration expresses cellular toxicity measured against normal human erythrocyte progenitor cells (BFU-E); conditions: read-out: ID50 (the source's name)
[7] = The 90% inhibitory concentration expresses cellular toxicity measured against normal human granulocyte-monocyte cells
[8] = Cellular toxicity was measured in normal human granulocyte-monocyte progenitor cells (CFU-GM); conditions: read-out: ID50 (the source's name)
CCRF-CEM [9] = test: Cellular toxicity measured in CEM cells

Compound: Cc1cn([C@H]2CC[C@@H](COP(=O)(O)OP(=O)(O)OP(=O)(O)O)O2)c(=O)[nH]c1=O
Ki [1]: 0.05 µM
Ki [2]: 84 µM

Compound: Cc1cn([C@H]2C=C[C@@H](COP(=O)(O)OP(=O)(O)OP(=O)(O)O)O2)c(=O)[nH]c1=O [STAVUDINE TRIPHOSPHATE]
Ki [1]: 0.032 µM
Ki [2]: 70 µM

IC50 (CCRF-CEM [5]): 0.15 µM
Compound: Cc1cn([C@H]2C=C[C@@H](CO)O2)c(=O)[nH]c1=O [STAVUDINE]
ID50 [3]: 100 µM
CC50 (CCRF-CEM [4]): 90 µM
CC50 [6]: 10 µM
ID90 [7]: > 100 µM

Compound: Cc1cn([C@H]2C[C@H](N=[N+]=[N-])[C@@H](COP(=O)(O)OP(=O)(O)OP(=O)(O)O)O2)c(=O)[nH]c1=O [ZIDOVUDINE TRIPHOSPHATE]
Ki [1]: 0.007 µM
Ki [2]: 84 µM

Compound: Cc1cn([C@H]2C[C@H](N=[N+]=[N-])[C@@H](CO)O2)c(=O)[nH]c1=O [ZIDOVUDINE]
CC50 [8]: 1 µM
CC50 (CCRF-CEM [9]): 29 µM
IC50 (CCRF-CEM [5]): 0.1 µM
CC50 [6]: 6.7 µM
ID90 [7]: 20 µM
